Consider two compounds from ChEMBL document CHEMBL1141109, “Synthesis of an estrogen receptor beta-selective radioligand: 5-[18F]fluoro-(2R,3S)-2,3-bis(4-hydroxyphenyl)pentanenitrile and comparison of in vivo distribution with 16alpha-[18F]fluoro-17beta-estradiol” (J Med Chem, 2005).

The structures appear in SMILES notation.

Data set [1] in a line: Biodistribution of [18F]-FES in alpha estrogen receptor knock out mouse bone after 30 min; (n=3). The format is ADME, organism-based, Bone element. Particulars: in vivo, 0.5 h. In short, it runs like this: (§1)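 Female αERKO mice rested 48 h after shipping and fed estrogen-free chow. Estrous stage was checked by daily vaginal smears, and mice were used in diestrus. Each received 13 µCi [18F]FES in 100 µL 10% ethanol/saline. Animals were sacrificed at 30 min, 1 h or 2 h (n = 3 each). Tissue uptake is reported as %ID/g ± SD.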

The nature of data set [2]: Biodistribution of [18F]FES in alpha estrogen receptor knock out mouse lung after 30 min; (n=3). The format is ADME, organism-based. Particulars: in vivo, 0.5 h. In short, it runs like this:
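Female αERKO mice were rested 48 h after shipping and fed estrogen-free chow. They were staged by daily vaginal smears and studied in diestrus. Each received 13 µCi [18F]FES in 100 µL 10% ethanol/saline and was sacrificed at 30 min, 1 h or 2 h (n = 3 per time). Tissue uptake is given as %ID/g ± SD.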

Data set [3] is described as follows: Biodistribution of [18F]FES in beta estrogen receptor knock out mouse muscle after 30 min(n=2); mice in nonestrus stage. In kind it is ADME, organism-based, Muscle tissue. Conditions: in vivo, 0.5 h.
The nature of data set [4]: Biodistribution of [18F]FES in beta estrogen receptor knock out mouse spleen after 30 min(n=2); mice in nonestrus stage. The format is ADME, organism-based. Conditions: in vivo, 0.5 h.
Data set [5] is described as follows: Biodistribution of [18F]FES in beta estrogen receptor knock out mouse uterus after 30 min(n=2); mice in nonestrus stage. In kind it is ADME, organism-based. Conditions: in vivo, 0.5 h.
Data set [6] is described as follows: Biodistribution of [18F]FES in alpha estrogen receptor knock out mouse brain after 1 h; (n=3). In kind it is ADME, organism-based. Conditions: in vivo. In short, it runs like this: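 αERKO mice were kept on estrogen-free chow and studied in diestrus, as staged by vaginal smear. Each was injected with 13 µCi tracer in 100 µL 10% ethanol/saline and killed at 30 min, 1 h or 2 h (n = 3 each). Organ activity was gamma-counted and expressed as %ID/g ± SD.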

Data set [7] in a line: Biodistribution of [18F]FES in beta estrogen receptor knock out mouse kidney after 2 h; (n=3). The format is ADME, organism-based. Particulars: in vivo.
The nature of data set [8]: Biodistribution of [18F]FES in beta estrogen receptor knock out mouse muscle after 2 h; (n=3). Conditions: in vivo. In kind it is ADME, organism-based, Muscle tissue.
The nature of data set [9]: Biodistribution of [18F]FES in beta estrogen receptor knock out mouse fat after 1 h; (n=3). The format is ADME, organism-based, Adipose tissue. Particulars: in vivo.
A short description of data set [10]: Biodistribution of [18F]FES in alpha estrogen receptor knock out mouse fat after 1 h; (n=3). The format is ADME, organism-based, Adipose tissue. Particulars: in vivo. In short, it runs like this:
as §1

The nature of data set [11]: Biodistribution of [18F]-FES in beta estrogen receptor knock out mouse lung after 2 h; (n=3). In kind it is ADME, organism-based. Particulars: in vivo. In short, it runs like this:
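Female βERKO mice in estrus were used because repeated swabbing had induced pseudopregnancy. They were fed estrogen-free chow. Each received 13 µCi [18F]FES in 100 µL 10% ethanol/saline and was sacrificed at 30 min, 1 h or 2 h (n = 3 each). Tissue uptake is given as %ID/g ± SD.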

Data set [12] in a line: Biodistribution of [18F]FES in beta estrogen receptor knock out mouse blood after 2 h; (n=3). In kind it is ADME, organism-based. Particulars: in vivo.
A short description of data set [13]: Biodistribution of [18F]FES in beta estrogen receptor knock out mouse ovaries after 2 h; (n=3). Particulars: in vivo. The format is ADME, organism-based, Female gonad.
Data set [14] in a line: Biodistribution of [18F]FEDPN in beta estrogen receptor knock out mouse liver after 30 min; (n=3). Conditions: in vivo, 0.5 h. In kind it is ADME, organism-based. In outline: (§2)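 αERKO and βERKO mice, staged by daily vaginal smears and kept on estrogen-free chow, were studied in a nonestrous stage. Each mouse received 11 μCi of tracer in 130 μL of 10% ethanol/saline. Mice were killed at 30 min, 1 h or 2 h (n = 3 each). Organs were removed, blotted, weighed and gamma-counted against an injectate standard. Uptake is given as %ID/g ± SD.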

The nature of data set [15]: Biodistribution of [18F]-FEDPN in alpha estrogen receptor knock out mouse blood after 30 min; (n=3). The format is ADME, organism-based. Conditions: in vivo, 0.5 h. In short, it runs like this:
(§3)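 ERKO female mice (αERKO or βERKO), rested 48 h after shipping, placed on estrogen-free chow, and staged by daily vaginal smears. Injected in a nonestrous stage with 11 µCi [18F]FEDPN in 130 µL of 10% ethanol/saline. Killed at 30 min, 1 h or 2 h. Organs counted and reported as %ID/g ± SD, three animals per point.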

A short description of data set [16]: Biodistribution of [18F]-FEDPN in rat uterus after 2 h when given in tail vein; (n=5). The format is ADME, organism-based. Conditions: in vivo, iv. In outline:
(§4)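 Immature female Sprague–Dawley rats (<25 days old) anesthetized with isoflurane/O2. Given 20 µCi tracer by tail vein in 150 µL of 20% ethanol/saline. […] Killed at 30 min, 1 h or 2 h. Blood and organs blotted, weighed and gamma-counted against a standard dilution of the injectate. Reported as %ID/g ± SD, n=5.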

A short description of data set [17]: Biodistribution of [18F]-FEDPN in rat ovaries after 1 hr when given in tail vein; (n=5). The format is ADME, organism-based, Female gonad. Conditions: in vivo, iv. In short, it runs like this: as §4
Data set [18] can be described thus: Biodistribution of [18F]FEDPN in rat blood after 30 min when given in tail vein; (n=5). The format is ADME, organism-based. Conditions: in vivo, iv, 0.5 h. In outline: (§5)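 Immature female Sprague–Dawley rats (<25 days old) under isoflurane/O2 got 20 µCi tracer in 150 µL 20% ethanol/saline by tail vein. […] Rats were killed at 30 min, 1 h or 2 h. Organs were blotted, weighed and gamma-counted against an injectate standard. Data are %ID/g ± SD, five rats per point.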

A short description of data set [19]: Biodistribution of [18F]FEDPN in beta estrogen receptor knock out mouse fat after 1 h; (n=3). In kind it is ADME, organism-based, Adipose tissue. Particulars: in vivo. In short, it runs like this:
as §2

A short description of data set [20]: Biodistribution of [18F]FEDPN in beta estrogen receptor knock out mouse spleen after 1 h; (n=3). The format is ADME, organism-based. Conditions: in vivo. In short, it runs like this:
as §2

Data set [21] in a line: Biodistribution of [18F]FEDPN in alpha estrogen receptor knock out mouse fat after 1 h; (n=3). Conditions: in vivo. In kind it is ADME, organism-based, Adipose tissue. In short, it runs like this: as §3
A short description of data set [22]: Biodistribution of [18F]FEDPN in beta estrogen receptor knock out mouse blood after 1 h; (n=3). In kind it is ADME, organism-based. Particulars: in vivo. In outline: as §2
The nature of data set [23]: Biodistribution of [18F]-FEDPN in rat bone after 2 h when given in tail vein; (n=5). In kind it is ADME, organism-based, Bone element. Conditions: in vivo, iv. In short, it runs like this:
as §4

Data set [24] is described as follows: Biodistribution of [18F]-FEDPN in rat blood after 1 hr when given in tail vein; (n=5). Particulars: in vivo, iv. The format is ADME, organism-based. In short, it runs like this:
as §4

Data set [25] can be described thus: Biodistribution of [18F]-FEDPN in rat heart after 2 hr when given in tail vein; (n=5). In kind it is ADME, organism-based. Conditions: in vivo, iv. In outline: as §4
Data set [26] can be described thus: Biodistribution of [18F]-FEDPN in rat uterus after 1 hr when given in tail vein; (n=5). In kind it is ADME, organism-based. Conditions: in vivo, iv. In short, it runs like this:
as §4

Data set [27] can be described thus: Biodistribution of [18F]FEDPN in rat spleen after 30 min when given in tail vein; (n=5). The format is ADME, organism-based. Conditions: in vivo, iv, 0.5 h. In outline:
as §5

A short description of data set [28]: Biodistribution of [18F]FEDPN in alpha estrogen receptor knock out mouse lung after 30 min; (n=3). In kind it is ADME, organism-based. Conditions: in vivo, 0.5 h. In short, it runs like this: as §2
Data set [29] deals with T1, Estrogen receptor (Mus musculus) (UniProt O08537+P19785). The data set is described as follows: Ratio of [18F]FEDPN uptake in uterus of ERbeta KO-mouse and ERalpha KO-mouse (nonestrus) after 1 hr.
For data set [30], the target named is T1, Estrogen receptor (Mus musculus). Kind of data set: Ratio of [18F]FEDPN uptake in uterus of ERbeta KO-mouse (diestrus) and ERalpha KO-mouse (nonestrus) after 2 hr.
Data set [31] shares this target. The data set is described as follows: Ratio of [18F]FEDPN uptake in uterus of ERbeta KO-mouse (diestrus) and ERalpha KO-mouse (nonestrus) after 30 min.

T1 sequence (O08537 whole entry, looked up): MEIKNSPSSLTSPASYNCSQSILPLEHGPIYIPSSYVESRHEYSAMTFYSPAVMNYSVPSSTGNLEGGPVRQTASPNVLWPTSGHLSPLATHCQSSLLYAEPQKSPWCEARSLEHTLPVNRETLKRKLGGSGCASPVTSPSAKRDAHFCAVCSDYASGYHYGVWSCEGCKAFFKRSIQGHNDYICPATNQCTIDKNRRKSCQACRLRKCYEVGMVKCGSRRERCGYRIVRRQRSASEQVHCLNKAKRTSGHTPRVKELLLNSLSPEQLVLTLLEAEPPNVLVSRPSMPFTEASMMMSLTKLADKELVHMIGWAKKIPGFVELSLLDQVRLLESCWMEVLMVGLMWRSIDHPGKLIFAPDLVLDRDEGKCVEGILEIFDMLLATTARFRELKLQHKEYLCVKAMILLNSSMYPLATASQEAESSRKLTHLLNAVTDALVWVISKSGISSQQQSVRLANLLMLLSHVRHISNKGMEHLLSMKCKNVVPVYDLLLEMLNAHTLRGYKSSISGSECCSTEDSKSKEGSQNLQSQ
T1 sequence (P19785 whole entry, looked up): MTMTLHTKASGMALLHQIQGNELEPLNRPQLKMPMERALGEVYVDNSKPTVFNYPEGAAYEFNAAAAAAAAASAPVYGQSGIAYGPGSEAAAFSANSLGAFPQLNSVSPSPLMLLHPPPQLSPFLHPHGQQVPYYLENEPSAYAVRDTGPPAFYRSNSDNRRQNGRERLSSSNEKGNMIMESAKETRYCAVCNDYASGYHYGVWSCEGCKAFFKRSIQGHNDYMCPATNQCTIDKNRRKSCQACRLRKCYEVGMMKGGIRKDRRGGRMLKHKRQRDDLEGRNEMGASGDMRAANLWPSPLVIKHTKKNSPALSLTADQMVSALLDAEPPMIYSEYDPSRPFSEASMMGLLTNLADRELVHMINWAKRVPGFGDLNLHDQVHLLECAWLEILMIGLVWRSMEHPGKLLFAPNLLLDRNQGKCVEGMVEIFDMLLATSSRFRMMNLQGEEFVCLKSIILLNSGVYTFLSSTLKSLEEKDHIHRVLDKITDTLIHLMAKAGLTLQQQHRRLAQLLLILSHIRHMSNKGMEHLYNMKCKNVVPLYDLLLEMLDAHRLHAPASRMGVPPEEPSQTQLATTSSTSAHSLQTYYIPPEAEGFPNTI

With `C[C@]12CC[C@@H]3c4ccc(O)cc4CC[C@H]3[C@@H]1C[C@@H](F)[C@@H]2O` [FLUOROESTRADIOL], the Biodistribution turned out to be 0.44 %ID/g in data set [1]; 2.19 %ID/g in [2]; 1.89 %ID/g in [3]; 1.29 %ID/g in data set [4]; 18.86 %ID/g in data set [5]; 0.07 %ID/g in data set [6]. For the same compound, the Biodistribution was determined as 1.05 %ID/g in data set [7]; 0.54 %ID/g in [8]; 1.07 %ID/g in data set [9]; 0.14 %ID/g in [10]; 0.54 %ID/g in data set [11]; 0.16 %ID/g in [12]. For the same compound, in data set [13], the Biodistribution is 3.4 %ID/g.
With `N#C[C@H](c1ccc(O)cc1)[C@@H](CCF)c1ccc(O)cc1`, the Biodistribution in [14] is 4.55 %ID/g; in data set [15], 0.73 %ID/g; in data set [16] it was 0.28 %ID/g; in [17], 0.67 %ID/g; in data set [18], 0.64 %ID/g; in data set [19] it was 0.33 %ID/g. The Biodistribution in data set [20] was determined as 0.4 %ID/g; in data set [21], 0.27 %ID/g; in data set [22], 1.12 %ID/g; in data set [23], 1.88 %ID/g; in [24] it was 0.55 %ID/g; in [25], 0.11 %ID/g. The Biodistribution is 0.74 %ID/g in [26], 0.31 %ID/g in data set [27] and 4.32 %ID/g in data set [28]. The values for the Ratio in data set [29], in [30] and in data set [31] were 1.46, 1.29 and 1.67, respectively.
